This note sets out measurements from ChEMBL document CHEMBL3352570, “ST7612AA1, a thioacetate-ω(γ-lactam carboxamide) derivative selected from a novel generation of oral HDAC inhibitors” (J Med Chem, 2014).

SMILES strings stand for the structures.

One may read the IC50 as the concentration that gives 50% inhibition. By inhibition in vivo is commonly meant the change of the read-out against control, counted positive when it falls. One may read the inhibition as how much of the control response was suppressed. The low end stands for little suppression, the high end for strong suppression.

One data set has as its target Histone deacetylase 1 (Homo sapiens, UniProt Q13547). The data set is described as follows: Inhibition of HDAC1 (unknown origin) using fluorogenic tetrapeptide RHKK(Ac) substrate by fluorescence assay.
Data set [1] is described as follows: Antitumor activity against human HCT116 cells xenografted in athymic nude mouse assessed as tumor volume inhibition at 100 mg/kg, po qd for 5 days a week for 3 weeks. The format is functional. Conditions: HCT-116. Put shortly: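 Female athymic nude mice, 5–6 weeks old, were inoculated sc in the right flank with 5 × 10⁶ exponentially growing tumor cells per 100 μL. Oral dosing once daily began 3 days after tumor injection, in Solutol HS15 diluted 1/20 in water. Tumor volume inhibition was calculated as TVI% = 100 − [(mean TV treated/mean TV control) × 100].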
In general terms: In xenograft studies the graft and the host belong to different species.

Data set [2] is described as follows: Efflux ratio of permeability from apical to basolateral side to basolateral to apical side of human Caco2 cells in presence of digoxin. Conditions: caco-2. In kind it is ADME, cell-based. Put shortly:
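Caco-2 AB/BA flux ratio measured with digoxin coincubated with test and reference compounds. Means of at least three experiments.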
Background: Caco-2 monolayers are a common model of the intestinal barrier.

Data set [3] concerns the target T1, Cholecystokinin receptor type A (Homo sapiens) (UniProt P32238).
T1 sequence (whole entry): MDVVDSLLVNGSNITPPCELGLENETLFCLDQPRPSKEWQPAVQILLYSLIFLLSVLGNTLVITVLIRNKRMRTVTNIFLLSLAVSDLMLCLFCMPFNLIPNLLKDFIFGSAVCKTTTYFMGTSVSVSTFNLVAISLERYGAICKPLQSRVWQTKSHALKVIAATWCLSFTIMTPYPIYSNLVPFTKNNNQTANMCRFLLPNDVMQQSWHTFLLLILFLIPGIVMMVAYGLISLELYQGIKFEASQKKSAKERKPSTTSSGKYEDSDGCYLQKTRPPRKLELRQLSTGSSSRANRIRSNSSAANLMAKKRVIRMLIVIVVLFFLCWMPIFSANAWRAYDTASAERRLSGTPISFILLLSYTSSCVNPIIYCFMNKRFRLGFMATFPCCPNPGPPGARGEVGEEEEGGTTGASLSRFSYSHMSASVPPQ
The data set is described as follows: Inhibition of human CCK1 at 10 uM by radioligand displacement assay. Put shortly: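 Tested at 10⁻⁵ M within a 40-target panel of receptors, ion channels and enzymes. Read-out was percent displacement of a radiolabeled reference ligand.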
(In general: In a radioligand displacement assay an active substance lowers the binding of a labelled ligand.)

In a further data set the target is Histone deacetylase 2 (Homo sapiens, UniProt Q92769). The data set is described as follows: Inhibition of HDAC2 (unknown origin) using fluorogenic tetrapeptide RHKK(Ac) substrate by fluorescence assay.
Histone deacetylase 2, sequence (Q92769 whole entry): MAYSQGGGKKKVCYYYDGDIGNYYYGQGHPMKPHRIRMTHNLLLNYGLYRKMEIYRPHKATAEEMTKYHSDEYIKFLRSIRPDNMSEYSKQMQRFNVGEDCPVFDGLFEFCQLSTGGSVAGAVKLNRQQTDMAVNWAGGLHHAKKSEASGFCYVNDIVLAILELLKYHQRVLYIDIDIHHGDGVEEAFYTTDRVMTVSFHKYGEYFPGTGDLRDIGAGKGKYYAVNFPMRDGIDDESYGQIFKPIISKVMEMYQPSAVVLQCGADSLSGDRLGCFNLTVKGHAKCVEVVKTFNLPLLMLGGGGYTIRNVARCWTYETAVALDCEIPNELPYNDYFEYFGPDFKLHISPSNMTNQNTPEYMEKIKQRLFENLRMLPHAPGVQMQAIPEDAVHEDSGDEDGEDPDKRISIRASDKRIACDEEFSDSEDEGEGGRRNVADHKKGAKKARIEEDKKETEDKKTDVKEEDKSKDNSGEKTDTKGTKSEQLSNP
For a further data set, the target named is T2, Histone deacetylase 8 (Homo sapiens, UniProt Q9BY41).
T2 sequence (Q9BY41 whole entry): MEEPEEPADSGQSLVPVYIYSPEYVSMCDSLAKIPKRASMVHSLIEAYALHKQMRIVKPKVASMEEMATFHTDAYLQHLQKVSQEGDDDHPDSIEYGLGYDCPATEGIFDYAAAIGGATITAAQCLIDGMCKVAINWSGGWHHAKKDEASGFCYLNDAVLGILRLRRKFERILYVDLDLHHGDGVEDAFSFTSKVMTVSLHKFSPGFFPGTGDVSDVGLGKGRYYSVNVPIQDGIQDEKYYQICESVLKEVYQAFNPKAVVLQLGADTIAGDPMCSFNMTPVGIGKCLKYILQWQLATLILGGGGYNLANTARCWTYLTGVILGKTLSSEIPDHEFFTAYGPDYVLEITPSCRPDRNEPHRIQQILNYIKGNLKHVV
The data set is described as follows: Inhibition of HDAC8 (unknown origin) using fluorogenic tetrapeptide RHK(Ac)K(Ac) substrate by fluorescence assay.

Histone deacetylase 1, sequence (Q13547 whole entry): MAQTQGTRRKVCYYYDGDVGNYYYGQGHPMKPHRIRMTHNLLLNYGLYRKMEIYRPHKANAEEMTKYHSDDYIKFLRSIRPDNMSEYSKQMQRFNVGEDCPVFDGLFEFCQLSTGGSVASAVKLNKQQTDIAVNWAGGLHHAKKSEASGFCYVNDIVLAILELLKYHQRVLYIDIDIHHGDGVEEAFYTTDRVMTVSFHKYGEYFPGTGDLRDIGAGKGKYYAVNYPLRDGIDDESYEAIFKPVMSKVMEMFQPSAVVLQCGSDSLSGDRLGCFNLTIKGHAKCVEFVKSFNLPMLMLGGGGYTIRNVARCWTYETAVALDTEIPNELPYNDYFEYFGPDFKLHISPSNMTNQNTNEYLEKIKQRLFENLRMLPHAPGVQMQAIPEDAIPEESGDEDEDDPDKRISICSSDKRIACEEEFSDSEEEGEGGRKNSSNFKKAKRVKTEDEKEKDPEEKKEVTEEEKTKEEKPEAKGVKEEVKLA

With `O=C1CC[C@@H](C(=O)N[C@H](CCCCCS)C(=O)Nc2ccccc2)N1`, the IC50 is 13 nM at Histone deacetylase 1, 78 nM against Histone deacetylase 2 and 281 nM against Histone deacetylase 8. For the same molecule, the inhibition in vivo at 100 mg/kg in data set [1] is 27%. In data set [2], the Ratio is reported as 3.6. Also, the inhibition in data set [3] stood at 45%.
